Compound activity deposited in PubChem BioAssay by several laboratories.
EBV LMP1 NFkB: EBV LMP1-driven NF-kappaB luciferase reporter inhibitors, primary screen, cell-based, luminescence, single point | AID 504558, 2011 | inhibition, % at 12.5 µM | 350,000 tested, 0.69% active | LMP1-induced NF-kappaB luciferase reporter cells; in the data active = inhibition above about 41%
NR2E3 ag-1: inhibitors of NR2E3-RetCOR corepressor binding, primary screen, NR2E3 agonist project, biochemical, TR-FRET, GST-NR2E3, biotin-RetCOR | Photoreceptor-specific nuclear receptor (Homo sapiens), Q9Y5X4 | 1536-well | inhibition of corepressor binding, % at 4.78 µM | 320,000 tested, 0.12% active | AID 2300, 2010;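 active = percent inhibition above the cutoff of mean plus 3 SD of all tested compounds, set per screening campaign, cut at about 20% in these data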
Target sequence (Q9Y5X4 whole entry, looked up): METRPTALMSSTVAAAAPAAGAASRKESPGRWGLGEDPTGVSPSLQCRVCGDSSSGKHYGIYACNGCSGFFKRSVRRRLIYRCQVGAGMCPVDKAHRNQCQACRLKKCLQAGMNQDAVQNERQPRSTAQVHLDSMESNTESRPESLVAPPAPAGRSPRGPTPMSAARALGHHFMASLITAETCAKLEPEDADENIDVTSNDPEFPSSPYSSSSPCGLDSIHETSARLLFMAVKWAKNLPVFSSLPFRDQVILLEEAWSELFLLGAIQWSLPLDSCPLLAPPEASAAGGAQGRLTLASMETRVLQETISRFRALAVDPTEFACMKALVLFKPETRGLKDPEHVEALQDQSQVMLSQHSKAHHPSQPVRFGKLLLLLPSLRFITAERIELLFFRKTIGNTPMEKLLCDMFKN
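Test system – NR2E3–RetCOR corepressor complex · Quantity – NR2E3 fusion 1.35 nM · Buffer or medium – Tris pH 7.5 · Incubation – Compound–protein incubation for 5 h at 4 °C · Technique – TR-FRET, Eu(K)-anti-GST donor, streptavidin-D2 acceptor, ex 340, em 617/671 nm · Evaluation – percent inhibition of 671/617 nm emission ratio versus biotin and DMSO controls · Plate – 1536-well format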
TROY signal inh: inhibitors of TROY-driven NF-kB signaling, primary screen, Q293 LMP1-TROYcd cells, NF-kB luciferase, uHTS | Q293 LMP1-TROYcd NF-kB luciferase reporter, 4 h | inhibition, % at 10 µM | 360,000 tested, 0.98% active;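 active = compounds whose plate-normalised and pattern-corrected inhibition of the luciferase reporter signal at the single screening dose is 50% or more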
HIF activator: HIF pathway transcriptional activators, primary screen, cell-based, U2OS HRE-luciferase, luminescence; AID 1910, 2009; 300,000 tested, 0.32% active; activation, % at 7.5 µM (by protocol); U2OS HRE-luciferase reporter; normalized: DMSO 0%, desferrioxamine 100%;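 active = mean activation of at least 10% of the iron chelator positive control signal, with at least half of replicates also reaching 10%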
NR2E3 ag-2: NR2E3 agonists in two-hybrid cells, primary screen, cell-based, luminescence, CHO-S, Gal4-NCOR/VP16-NR2E3; Photoreceptor-specific nuclear receptor (Homo sapiens), Q9Y5X4; luciferase; inhibition of corepressor binding, % at 3.98 µM; 360,000 tested, 0.35% active; AID 602229, 2012;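 active = inhibition above the mean of all tested compounds plus 3 SD, cut at about 70% in these data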;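 note: higher means lower luciferase signal from less NR2E3 corepressor binding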
Numbers stand for hits; i = inactive; nt = no result given. This is a sample that favours compounds with a hit; in the whole collection about 2% have one here.

SMILES	EBV LMP1 NFkB	NR2E3 ag-1	TROY signal inh	HIF activator	NR2E3 ag-2
COc1ccc2nc(NC(=O)CSc3nccc(C)n3)sc2c1	i	i	i	39.3	i
O=C(N/N=C/c1ccc(-c2cccc(C(F)(F)F)c2)o1)c1ccccc1Br	i	i	65	i	i
CCOc1ccc(N=C(NN)c2ccc3ccccc3n2)cc1	i	i	86.8	i	i
O=C(Nc1ccc2nc3n(c(=O)c2c1)CCCCC3)c1c(F)ccc([N+](=O)[O-])c1F	80.1	i	86.1	i	i
Cc1ccccc1NC(=O)c1nc(S(C)(=O)=O)ncc1Cl	i	i	i	i	i
O=C(CSc1ncccc1-c1nc2ccccc2[nH]1)N1CCc2ccccc21	i	i	62	i	i
O=C(N/N=C/c1sc(N2CCOCC2)nc1-c1ccccc1)c1ccccc1O	i	i	i	i	i
C(=C\c1ccccc1)/C=N/N1CCN(c2ccccn2)CC1	85	i	i	i	i
CCc1ccc(NS(=O)(=O)c2ccc(OC)c3ncccc23)cc1	i	i	i	i	i
CCOc1cccc(-c2c(C(=O)N/N=C(\C)c3ccccn3)nnn2-c2nonc2N)c1	65.0	i	i	16.3	i
Oc1ccc2ccccc2c1C=NCc1ccccc1	i	i	i	nt	i
COc1ccc(OC)c(S(=O)(=O)Nc2cc3c4c(c2)CCC(=O)N4CCC3)c1	i	i	i	i	i
COc1ccc(C(=O)CSc2nncn2C)cc1	i	i	i	21.6	i
Cc1ccccc1-n1c(=O)n(Cc2ccc(C(=O)O)cc2)c(=O)c2[nH]cnc21	i	i	i	37.1	i
CC[n+]1cccc(-c2nc3ccccc3s2)c1	i	i	64	i	i
O=C(CCOc1cccc(Br)c1)NNC(=O)COc1ccc(F)cc1	i	nt	i	nt	i
Cc1ccc(/C=N/NC(=O)c2c(-c3ccccc3)noc2C)c(O)c1	i	i	i	18	i
Cn1c(CCN2CCN(c3ccccn3)CC2)nc2cc(NC(=O)COc3ccc(Cl)cc3)ccc21	i	i	50	i	i
CCOC(=O)c1sc(NC(=O)Nc2ccccc2F)nc1C	i	i	82.1	i	i
COc1ccc(C(=O)Nn2c(SCC(=O)c3ccccc3)nc3ccccc3c2=O)cc1	i	i	79.6	i	i
Cc1nnc(NC(=O)c2nc(S(=O)(=O)Cc3ccccc3)ncc2Cl)s1	i	i	i	i	i
Cc1nn(-c2ccccc2)c(C)c1-c1nnc(-c2c(C)nn(-c3ccccc3)c2C)o1	i	i	50	i	i
CC(C)C(NC(=O)c1ccc(C(C)(C)C)cc1)C(=O)N1CCC(C(N)=O)CC1 (configuration not stated)	i	i	i	nt	i
CC1(C)CC(=O)C/C(=N/Nc2nc3ccccc3s2)C1	i	i	63	i	i
Cc1ccc(NC(=O)Cc2nnc(SCC(=O)NC3CCCC3)n2C)cc1C	45	i	i	i	i
SMILES	EBV LMP1 NFkB	NR2E3 ag-1	TROY signal inh	HIF activator	NR2E3 ag-2
COc1ccc(C(=O)Oc2c(CN3CCOCC3)cc(Cl)c3cccnc23)cc1	i	i	i	i	i
CC(C)(C)NC(=S)N1CCC(C(=O)c2ccc(Cl)cc2)CC1	42	i	i	i	i
Cc1ccc(NC(=O)c2nc(S(=O)(=O)Cc3ccccc3)ncc2Cl)cc1	i	i	80	i	i
COc1cccc(CN(C)C(=O)COc2cccc3c2OC(C)(C)C3)c1OC	i	nt	i	nt	i
CCCCc1nnc(NC(=O)CSc2nc(O)c(-c3ccccc3)c(=O)[nH]2)s1	i	i	i	i	i
CC1CCC(C(C)C)C(OC(=O)C[n+]2cc(-c3ccc(Cl)cc3)n3c2CCC3)C1 (configuration not stated)	i	i	55	i	i
COc1ccc(C(NC(=O)C2CCN(CCOc3ccc(Cl)cc3Cl)CC2)c2cccs2)cc1 (configuration not stated)	nt	nt	50.9	nt	i
C/C(=N/NC(=O)c1cc(C2CC2)[nH]n1)c1cccs1	60	i	i	i	i
CCCCCOc1ccc(/C(C)=N/NC2=NCCN2)cc1	i	i	i	i	i
COc1cccc(CN2CC(C(=O)N(C)CCCC3CCCC3)CCC2=O)c1 (configuration not stated)	i	i	i	i	i
CSc1ccc(C(O)c2ncc(-c3ccccc3Cl)[nH]2)cc1 (configuration not stated)	nt	nt	i	nt	i
Cc1cccn2c(=O)c3cc(C(=O)NC4CCS(=O)(=O)C4)n(Cc4ccccc4)c3nc12 (configuration not stated)	i	i	i	i	i
O=C(C1CCCN(c2ncnc3c2nc2n3CCCCC2)C1)N1CCN(c2cccc(Cl)c2)CC1 (configuration not stated)	i	i	i	i	i
Cc1ccc(NS(=O)(=O)c2cc3[nH]c(=O)c(=O)[nH]c3cc2C)c(C)c1	i	i	i	i	i
COc1ccc2ccccc2c1CNC(=O)CC1C(=O)NCCN1CC(C)C (configuration not stated)	i	i	i	i	i
COc1cccc(/C=N/NC(=O)CNC(=O)C(c2ccccc2)c2ccccc2)c1O	i	i	i	14	i
N/C(=N\OC(=O)/C=C/c1ccc(Br)cc1)c1ccccn1	i	i	52.1	i	i
Cc1ccc(NC(=O)c2cnc(N3CCN(c4ccccn4)CC3)c3ccccc23)c(Br)c1	i	i	68	i	i
CCOc1ccc(/C=C/[N+](=O)[O-])c2ccccc12	74.7	i	i	i	i
O=C(C1=C(Nc2ccccc2)c2ccccc2S(=O)(=O)N1)c1ccccc1	i	i	55	i	i
CCOc1ccc(S(=O)(=O)Nc2ccc(C(=O)N3CCCC3)cc2)cc1	i	i	i	i	i
COc1ccc(C(=O)Nc2nc(-c3cccs3)c(NC(C)=O)s2)cc1	i	i	i	i	i
Cc1c(C(=O)OCC(=O)N2CCCCC2C)oc2ccccc12 (configuration not stated)	i	i	i	nt	i
O=C(c1[nH]c(C(F)(F)F)nc1-c1ccccc1)N1CCN(c2cccc(C(F)(F)F)n2)CC1	nt	nt	i	nt	i
COc1cccc(OCc2ccc(C(=O)NCC3CCCO3)cc2)c1 (configuration not stated)	i	i	52.5	i	i
COc1cc(/C=N/NC(=O)c2c(-c3ccccc3)noc2C)ccc1O	i	i	i	i	i
Cc1ccc(CNC(=O)c2ccc(N3CCC4(CC3)CC(c3cccc(Br)c3)=NO4)c([N+](=O)[O-])c2)cc1	i	i	i	i	i
CC1=NN(c2cccc(C(=O)O)c2)C(=O)/C1=C\C=C/c1ccccc1	nt	nt	54	i	i
CC(C)(C)C(=O)Cn1ncc(Br)c(Br)c1=O	61	nt	53	i	i
Cc1nn(-c2ccccc2)c(C)c1-c1nnc(C(F)(F)F)o1	i	i	i	i	i
